The source of these data is ChEMBL document CHEMBL1123026, “Preparation and antiarthritic and analgesic activity of 4,5-diaryl-2-(substituted thio)-1H-imidazoles and their sulfoxides and sulfones” (1985).

Common to all, as to format: functional
In assay [1] the test system is Mus musculus. The assay is described as follows: Effective dose by mouse phenyl-p-benzoquinone writhing (PQW)assay after peroral administration; 16.7-121.5. Conditions: po.
Assay [2] deals with Rattus norvegicus. The experiment in a line: Effective dose determined against rat adjuvant arthritis after peroral administration. Conditions: po. An outline of the steps: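 Male Lewis rats (130-150 g) given 0.1 mL Mycobacterium butyricum adjuvant (5 mg/mL in mineral oil) s.c. into the right hind paw; arthritis developed for 2 weeks. Groups of 10 matched for severity were dosed orally by gavage in PVA-acacia vehicle (10 mL/kg) for 7 days. Uninjected left paw volume was measured the day after the last dose. Percent decrease was calculated vs arthritic and nonarthritic controls. ED50 was read from a visually fitted semilog dose-response line.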

Assay [3] relates to Mus musculus. The experiment in a line: Effective dose by mouse phenyl-p-benzoquinone writhing (PQW)assay after peroral administration; 16.6-69.5. Conditions: po.
Assay [4] relates to Mus musculus. The assay is described as follows: Effective dose by mouse phenyl-p-benzoquinone writhing (PQW)assay after peroral administration; activity value ranges from (8.6 - 78.6). Conditions: po. The method, boiled down: (§1)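 Fasted (17-21 h) female white mice, 5-20 per double-blind test, dosed orally with compound suspended in 1% methylcellulose. 0.20 mL aqueous 0.01% phenyl-p-benzoquinone given i.p. 6 min before a 10-min observation for stretching/writhing. ED50 (dose protecting 50% of mice) calculated by the moving-average method.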

Assay [5] relates to Mus musculus. The experiment in a line: Effective dose determined by mouse phenyl-p-benzoquinone writhing (PQW) assay after peroral administration. Conditions: po. The method, boiled down: as §1
Assay [6] relates to Rattus norvegicus. The assay is described as follows: Decrease in paw volume by the effect of compound at a dose of 10 mg/kg. An outline of the steps:
(§2)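 Male Lewis rats (130-150 g) got 0.1 mL adjuvant (heat-killed Mycobacterium butyricum, 5 mg/mL in mineral oil) subplantar in the right hind paw and were left 2 weeks. Groups of 10 matched for severity were dosed orally by gavage (PVA-acacia vehicle, 10 mL/kg) for 7 days. Uninjected left hind paw volume was read the next day. % decrease = (arthritic control − treated)/(arthritic − nonarthritic control) × 100; Student's t-test.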

Assay [7] concerns Mus musculus. The experiment in a line: Effective dose by mouse phenyl-p-benzoquinone writhing (PQW)assay after peroral administration; activity value ranges from (16.2-99). Conditions: po. An outline of the steps:
as §1

For assay [8], the system named is Mus musculus. The assay is described as follows: Effective dose by mouse phenyl-p-benzoquinone writhing (PQW)assay after peroral administration; activity value ranges from (10.9-125.8). Conditions: po. The method, boiled down:
as §1

The subject of assay [9] is Mus musculus. The assay is described as follows: Effective dose by mouse phenyl-p-benzoquinone writhing (PQW)assay after peroral administration; 26.7-130. Conditions: po.
Assay [10] concerns Mus musculus. The experiment in a line: Effective dose by mouse phenyl-p-benzoquinone writhing (PQW)assay after peroral administration; 0.16-0.57. Conditions: po.
In assay [11] the test system is Mus musculus. The assay is described as follows: Effective dose by mouse phenyl-p-benzoquinone writhing (PQW)assay after peroral administration; 20.6-296.0. Conditions: po.
The test system of assay [12] is Mus musculus. The assay is described as follows: Effective dose by mouse phenyl-p-benzoquinone writhing (PQW)assay after peroral administration; activity value ranges from (5.9 - 17.1). Conditions: po. An outline of the steps:
as §1

In assay [13] the test system is Mus musculus. The assay is described as follows: Effective dose by mouse phenyl-p-benzoquinone writhing (PQW)assay after peroral administration; activity value ranges from (7.5-51.9). Conditions: po. An outline of the steps: as §1
Assay [14] concerns Mus musculus. The experiment in a line: Effective dose by mouse phenyl-p-benzoquinone writhing (PQW)assay after peroral administration; 30.9-197.0. Conditions: po.
Assay [15] deals with Rattus norvegicus. The experiment in a line: Decrease in paw volume was evaluated at dose 150 mg/kg. An outline of the steps:
as §2

Assay [16] deals with Mus musculus. The experiment in a line: Effective dose by mouse phenyl-p-benzoquinone writhing (PQW)assay after peroral administration; activity value ranges from (22.9 - 118). Conditions: po. The method, boiled down: as §1
Assay [17] concerns Mus musculus. The experiment in a line: Effective dose by mouse phenyl-p-benzoquinone writhing (PQW)assay after peroral administration; activity value ranges from (2.7-11.8). Conditions: po. The method, boiled down:
as §1

Assay [18] deals with Mus musculus. The assay is described as follows: Effective dose by mouse phenyl-p-benzoquinone writhing (PQW)assay after peroral administration; activity value ranges from (0.48-1.53). Conditions: po.
Assay [19] has as its system Mus musculus. The experiment in a line: Effective dose by mouse phenyl-p-benzoquinone writhing (PQW)assay after peroral administration; activity value ranges from (0.9-4.5). Conditions: po.
In assay [20] the test system is Mus musculus. The experiment in a line: Effective dose by mouse phenyl-p-benzoquinone writhing (PQW)assay after peroral administration; activity value ranges from (0.05-0.27). Conditions: po.
Assay [21] relates to Mus musculus. The assay is described as follows: Effective dose by mouse phenyl-p-benzoquinone writhing (PQW)assay after peroral administration; 27.2-42.9. Conditions: po.
Assay [22] concerns Mus musculus. The assay is described as follows: Effective dose by mouse phenyl-p-benzoquinone writhing (PQW)assay after peroral administration; activity value ranges from (49.8-84.8). Conditions: po. The method, boiled down:
as §1

Turning to `COc1ccc(-c2nc(SC(F)(F)C(F)F)[nH]c2-c2ccc(OC)cc2)cc1`, the ED50 amounted to 45 mg/kg in the assay on Mus musculus [1] and 4.5 mg/kg with Rattus norvegicus [2]. For the compound `CN(C)c1ccc(-c2[nH]c(SC(F)(F)C(F)F)nc2-c2ccccc2)cc1`, the ED50 in the assay on Mus musculus [3] came out at 34 mg/kg; with Rattus norvegicus [2] it was 3 mg/kg. As for `COc1ccc(-c2nc(S(=O)(=O)CC(C)=O)[nH]c2-c2ccc(OC)cc2)cc1`, the ED50 in the assay on Mus musculus [4] is 26 mg/kg; with Rattus norvegicus [2] it was 20 mg/kg. With `CS(=O)(=O)c1nc(-c2cccc(Cl)c2)c(-c2ccccc2)[nH]1`, the ED50 in the assay with Mus musculus [5] is > 130 mg/kg. In the assay with Rattus norvegicus [6], this compound showed a Decrease of 55%. Consider `CCC[S+]([O-])c1nc(-c2ccc(OC)cc2)c(-c2ccc(OC)cc2)[nH]1` (centres undefined), for which the ED50 was 40 mg/kg with Mus musculus [7] and 15 mg/kg in the assay on Rattus norvegicus [2]. With `COc1ccc(-c2nc([S+]([O-])C(F)(F)F)[nH]c2-c2ccc(OC)cc2)cc1` (centres undefined), the ED50 in the assay on Mus musculus [8] was 37 mg/kg; with Rattus norvegicus [2] it was 3 mg/kg. Consider `COc1ccc(-c2nc(SC(F)(F)C(F)Br)[nH]c2-c2ccc(OC)cc2)cc1` (centres undefined), for which the ED50 was 59 mg/kg in the assay with Mus musculus [9] and 10 mg/kg with Rattus norvegicus [2].

As for `COc1ccc(-c2nc(S(=O)(=O)C(F)(F)C(F)Br)[nH]c2-c2ccc(OC)cc2)cc1` (centres undefined), the 50% effect level in the assay on Mus musculus [10] (ED50) was put at a dose of 0.3 mg/kg. For `FC(F)Sc1nc(-c2ccc(Cl)cc2)c(-c2ccc(Cl)cc2)[nH]1`, it took a dose of 78 mg/kg to reach the 50% effect level in the assay with Mus musculus [11] (ED50). Consider `O=S(=O)(CC(F)(F)F)c1nc(-c2ccc(Cl)cc2)c(-c2ccc(Cl)cc2)[nH]1`, for which the ED50 in the assay on Mus musculus [12] and in the assay on Rattus norvegicus [2] was 10 mg/kg each time. Turning to `O=S(=O)(c1nc(-c2cccc(Cl)c2)c(-c2ccccc2)[nH]1)C(F)(F)C(F)F`, the results for the ED50 in the assay with Mus musculus [13] and in the assay with Rattus norvegicus [2] were 19.8 mg/kg and 0.04 mg/kg, respectively. In turn, `COc1ccc(-c2[nH]c(SC(F)(F)F)nc2-c2ccc(F)cc2)cc1` showed an ED50 in the assay with Mus musculus [14] of 78 mg/kg.

On to `FC(F)(F)CSc1nc(-c2ccccc2)c(-c2ccccc2)[nH]1`, for which the ED50 in the assay with Mus musculus [5] is > 130 mg/kg. Further, the Decrease in the assay with Rattus norvegicus [15] was 54%. For the compound `[O-][S+](c1nc(-c2ccc(Cl)c(Cl)c2)c(-c2ccccc2)[nH]1)C(F)(F)C(F)F` (centres undefined), the ED50 in the assay with Mus musculus [16] came out at 52 mg/kg; in the assay on Rattus norvegicus [2] it was 0.45 mg/kg. Take `O=S(=O)(c1nc(-c2ccccc2)c(-c2ccccc2)[nH]1)C(F)(F)CF`: the ED50 is 5.6 mg/kg with Mus musculus [17] and 0.14 mg/kg in the assay with Rattus norvegicus [2]. Turning to `O=S(=O)(c1nc(-c2ccc(F)cc2)c(-c2ccccc2)[nH]1)C(F)(F)C(F)F`, the ED50 was determined as 0.86 mg/kg in the assay with Mus musculus [18] and 0.03 mg/kg in the assay on Rattus norvegicus [2]. Compound `O=S(=O)(c1nc(-c2cccc(F)c2)c(-c2ccccc2)[nH]1)C(F)(F)C(F)F` returned an ED50 in the assay with Mus musculus [19] of 2 mg/kg.

Consider `COc1ccc(-c2[nH]c(S(=O)(=O)C(F)(F)F)nc2-c2ccc(F)cc2)cc1`, for which the ED50 with Mus musculus [20] is 0.12 mg/kg. For the compound `O=S(=O)(c1nc(-c2ccccc2)c(-c2ccccc2)[nH]1)C(F)(F)C(Cl)Cl`, the values for the ED50 in the assay on Mus musculus [21] and with Rattus norvegicus [2] were 34.2 mg/kg and 1.7 mg/kg, respectively.

`CCCCC1C(=O)N(c2ccccc2)N(c2ccccc2)C1=O` [PHENYLBUTAZONE]: in the assay with Mus musculus [22], it took a dose of 65 mg/kg to reach the 50% effect level (ED50).
